Data from ChEMBL document CHEMBL2150901, “Synthesis and biological activity of tricyclic cycloalkylimidazo-, pyrimido- and diazepinopurinediones” (Eur J Med Chem, 2011).
Calls of active or inactive are those of the source. The rule behind the calls is not given here.

How the values were obtained:
[1] = molecular target: T1, Adenosine receptor A1 (Rattus norvegicus, UniProt P25099); assay: Displacement of [3H]CCPA from adenosine A1 receptor in rat brain cortical membrane; assay type: cell membranes
T1 sequence (P25099 whole entry): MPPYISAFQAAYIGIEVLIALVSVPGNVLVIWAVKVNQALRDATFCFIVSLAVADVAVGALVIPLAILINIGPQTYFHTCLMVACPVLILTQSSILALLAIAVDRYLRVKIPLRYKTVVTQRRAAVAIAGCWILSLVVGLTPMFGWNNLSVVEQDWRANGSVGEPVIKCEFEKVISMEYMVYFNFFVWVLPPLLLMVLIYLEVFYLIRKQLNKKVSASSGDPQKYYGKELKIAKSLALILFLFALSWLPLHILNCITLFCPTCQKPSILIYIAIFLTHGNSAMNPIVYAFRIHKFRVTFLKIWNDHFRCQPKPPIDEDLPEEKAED

[2] = system: Mus musculus; assay: Anticonvulsant activity in F1 albino mouse assessed as protection against maximal electroshock-induced seizures at 300 mg/kg, ip after 0.5 hrs; assay type: functional, organism-based; design: dose 300 mg/kg
How it was run: (§1)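 Male albino F-1 mice (18–25 g), groups of 1–5 (rotorod 2–8). Compound given ip as a suspension in 0.5% methylcellulose at 30, 100 and 300 mg/kg. Seizures by maximal electroshock or subcutaneous pentylenetetrazole; neurotoxicity by rotorod. Read at 0.5 and 4 h, with some at 0.25, 1 and 2 h. Value is the minimum active dose, with protected (or toxic)/tested animals.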

[3] = system: Mus musculus; assay: Anticonvulsant activity in F1 albino mouse assessed as protection against subcutaneous pentylenetetrazole-induced seizures at 300 mg/kg, ip after 1 hr; assay type: functional, organism-based; design: dose 300 mg/kg; how it was run: as §1
[4] = system: Mus musculus; assay: Anticonvulsant activity in F1 albino mouse assessed as protection against maximal electroshock-induced seizures at 300 mg/kg, ip after 1 hr; assay type: functional, organism-based; design: dose 300 mg/kg; how it was run: as §1
[5] = system: Mus musculus; assay: Neurotoxicity in F1 albino mouse assessed as minimal motor impairment at 300 mg/kg, ip after 0.25 hrs by rotorod test; assay type: toxicity, organism-based; design: dose 300 mg/kg, route intraperitoneal; conditions: in vivo; how it was run: as §1
[6] = system: Mus musculus; assay: Neurotoxicity in F1 albino mouse assessed as minimal motor impairment at 300 mg/kg, ip after 1 hr by rotorod test; assay type: toxicity, organism-based; design: dose 300 mg/kg, route intraperitoneal; conditions: in vivo; how it was run: as §1
[7] = system: Mus musculus; assay: Anticonvulsant activity in F1 albino mouse assessed as protection against maximal electroshock-induced seizures at 300 mg/kg, ip after 0.25 hrs; assay type: functional, organism-based; design: dose 300 mg/kg; how it was run: as §1
[8] = species: Rattus norvegicus; assay: Selectivity ratio of Ki for adenosine A1 receptor in rat brain cortical membrane to Ki for adenosine A2A receptor in rat brain striatal membrane; assay type: cell membranes
How it was run: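 Ki ratios from radioligand competition binding. Rat A1 used brain cortical membranes and rat A2A used brain striatal membranes. Human A1 and A2A used membranes of CHO cells expressing the receptors. A1 radioligand [³H]CCPA; A2A radioligand [³H]MSX-2. Potent compounds were tested at 6–7 concentrations spanning 3 orders of magnitude.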

[9] = molecular target: T2, Adenosine receptor A1 (Rattus norvegicus) (UniProt P25099); assay: Displacement of [3H]CCPA from adenosine A1 receptor in rat brain cortical membrane at 25 uM; assay type: cell membranes
T2 sequence (whole entry): T1 sequence (P25099 whole entry)

[10] = system: Mus musculus; assay: Neurotoxicity in F1 albino mouse assessed as minimal motor impairment at 300 mg/kg, ip after 0.5 hrs by rotorod test; assay type: toxicity, organism-based; design: dose 300 mg/kg, route intraperitoneal; conditions: in vivo; how it was run: as §1
[11] = system: Mus musculus; assay: Anticonvulsant activity in F1 albino mouse assessed as protection against subcutaneous pentylenetetrazole-induced seizures at 300 mg/kg, ip after 0.25 hrs; assay type: functional, organism-based; design: dose 300 mg/kg; how it was run: as §1
[12] = system: Mus musculus; assay: Anticonvulsant activity in F1 albino mouse assessed as protection against subcutaneous pentylenetetrazole-induced seizures at 300 mg/kg, ip after 4 hrs; assay type: functional, organism-based; design: dose 300 mg/kg; how it was run: as §1
[13] = system: Mus musculus; assay: Anticonvulsant activity in F1 albino mouse assessed as protection against subcutaneous pentylenetetrazole-induced seizures at 300 mg/kg, ip after 0.5 hrs; assay type: functional, organism-based; design: dose 300 mg/kg; how it was run: as §1
[14] = system: Mus musculus; assay: Anticonvulsant activity in F1 albino mouse assessed as protection against maximal electroshock-induced seizures at 300 mg/kg, ip after 4 hrs; assay type: functional, organism-based; design: dose 300 mg/kg; how it was run: as §1
[15] = molecular target: Adenosine receptor A2a (Rattus norvegicus, UniProt P30543); assay: Displacement of [3H]MSX-2 from adenosine A2A receptor in rat brain striatal membrane; assay type: cell membranes
Sequence of Adenosine receptor A2a (P30543 whole entry): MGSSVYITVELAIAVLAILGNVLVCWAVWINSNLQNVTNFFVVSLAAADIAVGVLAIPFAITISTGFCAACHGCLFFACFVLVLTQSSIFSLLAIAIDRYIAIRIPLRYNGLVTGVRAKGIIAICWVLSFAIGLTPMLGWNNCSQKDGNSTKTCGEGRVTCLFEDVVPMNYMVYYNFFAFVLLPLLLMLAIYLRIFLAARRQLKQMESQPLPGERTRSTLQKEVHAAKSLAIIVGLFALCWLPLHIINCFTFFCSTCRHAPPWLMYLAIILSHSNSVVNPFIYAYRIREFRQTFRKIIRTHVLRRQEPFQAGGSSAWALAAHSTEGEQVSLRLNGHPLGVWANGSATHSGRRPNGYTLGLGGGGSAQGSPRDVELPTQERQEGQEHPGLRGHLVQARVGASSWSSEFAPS

[16] = system: Mus musculus; assay: Neurotoxicity in F1 albino mouse assessed as minimal motor impairment at 300 mg/kg, ip after 4 hrs by rotorod test; assay type: toxicity, organism-based; design: dose 300 mg/kg, route intraperitoneal; conditions: in vivo; how it was run: as §1

SMILES | Ki [1] | Ratio Ki [8] | inhibition [9] | Ki [15] | Activity [2] | Activity [3] | Activity [4] | Activity [5] | Activity [6] | Activity [7] | Activity [10] | Activity [11] | Activity [12] | Activity [13] | Activity [14] | Activity [16]
Cn1c(=O)c2c(nc3n2CCN3CC2CCCCC2)n(C)c1=O | ≥ 25000 nM | > 13 | 41% | 2000 nM | inactive | inactive | inactive | Non-toxic | Non-toxic | inactive | Non-toxic | inactive | inactive | inactive | inactive | Non-toxic
CC1CCCCC1N1CCCCn2c1nc1c2c(=O)n(C)c(=O)n1C (mixture of isomers) | > 25000 nM | > 7 | 27% | 3460 nM | inactive | inactive | inactive | Non-toxic | Non-toxic | inactive | Non-toxic | inactive | inactive | Active | inactive | Non-toxic
C[C@H](C1CCCCC1)N1CCCn2c1nc1c2c(=O)n(C)c(=O)n1C | 7890 nM | 6 |  | 1300 nM | inactive | inactive | inactive | Non-toxic | Non-toxic | inactive | Non-toxic | inactive | inactive | inactive | inactive | Non-toxic
Cn1c(=O)c2c(nc3n2CCN3CCC2=CCCCC2)n(C)c1=O | 2450 nM | 1 |  | 2020 nM | inactive | inactive | inactive | Non-toxic | Non-toxic | inactive | Non-toxic | inactive | inactive | inactive | inactive | Toxic
CC(C1CCCCC1)N1CCCn2c1nc1c2c(=O)n(C)c(=O)n1C (racemic) | 7580 nM | 6 |  | 1240 nM | inactive | inactive | inactive | Non-toxic | Non-toxic | inactive | Non-toxic | inactive | inactive | inactive | inactive | Non-toxic

Now from value to molecule, other results behind:

Ki [1] | Ratio Ki [8] | inhibition [9] | Ki [15] | SMILES | Activity [2] | Activity [3] | Activity [4] | Activity [5] | Activity [6] | Activity [7] | Activity [10] | Activity [11] | Activity [12] | Activity [13] | Activity [14] | Activity [16]
> 25000 nM | > 23 | 31% | 1080 nM | CC1CCCCC1N1CCCn2c1nc1c2c(=O)n(C)c(=O)n1C (mixture of isomers) | inactive | inactive | inactive | Non-toxic | Non-toxic | inactive | Non-toxic | inactive | inactive | inactive | inactive | Non-toxic
25000 nM | 8 | 50% | 3100 nM | Cn1c(=O)c2c(nc3n2CCN3C2CCCC2)n(C)c1=O | inactive | inactive | inactive | Non-toxic | Non-toxic | inactive | Toxic | inactive | inactive | Active | inactive | Non-toxic
5060 nM | 4 |  | 1380 nM | Cn1c(=O)c2c(nc3n2CCCCN3C2CCCC2)n(C)c1=O | inactive | inactive | inactive | Non-toxic | Non-toxic | inactive | Non-toxic | inactive | inactive | inactive | inactive | Non-toxic
2130 nM | 1 |  | 2960 nM | Cn1c(=O)c2c(nc3n2CCCCN3C2CCCCC2)n(C)c1=O | inactive | inactive | inactive | Non-toxic | Non-toxic | inactive | Non-toxic | inactive | inactive | inactive | inactive | Non-toxic
≥ 25000 nM | 20 | 43% | 1240 nM | Cn1c(=O)c2c(nc3n2CCCN3C2CC2)n(C)c1=O | inactive | inactive | inactive | Non-toxic | Non-toxic | inactive | Toxic | inactive | inactive | inactive | inactive | Non-toxic
